Assay results from ChEMBL document CHEMBL1681713, “Lead detoxification activities and ADMET hepatotoxicities of a class of novel 5-(1-carbonyl-L-amino-acid)-2,2-dimethyl-[1,3]dithiolane-4-carboxylic acids” (Bioorg Med Chem Lett, 2011).

How the values were obtained:
Kidney [1] = assay: Toxicity in mouse assessed as effect on zinc level in kidney per gram of organ at 0.4 mmol/kg, ip qd for 5 days; assay type: organism-based; conditions: in vivo, 120 h
[2] = Detoxification activity against lead-induced toxicity in mouse assessed as reduction lead level in feces at 0.4 mmol/kg, ip qd for 5 days measured 24 hrs last post dose by synchrotron X-ray fluorescence analysis; assay type: functional
Method in brief: (§1)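 Lead-loaded mice were given normal saline vehicle, DL-penicillamine or NaDMS (positive controls), or test agent, each at 0.4 mmol/kg; n = 12 per group. Lead was measured in feces and urine and reported as mean ± SD µg Pb/g excrement against the NS group.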

Liver [3] = assay: Toxicity in mouse assessed as effect on zinc level in liver per gram of organ at 0.4 mmol/kg, ip qd for 5 days; assay type: organism-based; conditions: in vivo, 120 h
Kidney [4] = assay: Toxicity in mouse assessed as effect on copper level in kidney per gram of organ at 0.4 mmol/kg, ip qd for 5 days; assay type: organism-based; conditions: in vivo, 120 h
Brain [5] = assay: Toxicity in mouse assessed as effect on zinc level in brain per gram of organ at 0.4 mmol/kg, ip qd for 5 days; assay type: organism-based; conditions: in vivo, 120 h
Kidney [6] = assay: Toxicity in mouse assessed as effect on manganese level in kidney per gram of organ at 0.4 mmol/kg, ip qd for 5 days; assay type: organism-based; conditions: in vivo, 120 h
[7] = Detoxification activity against lead-induced toxicity in mouse assessed as reduction lead level in urine at 0.4 mmol/kg, ip qd for 5 days measured 24 hrs last post dose by synchrotron X-ray fluorescence analysis; assay type: functional; method in brief: as §1
Liver [8] = assay: Detoxification activity against lead-induced toxicity in mouse assessed as reduction lead level in liver per gram of organ at 0.6 mmol/kg, ip qd for 5 days measured 24 hrs last post dose by synchrotron X-ray fluorescence analysis; assay type: functional
Method in brief: (§2)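 Lead-loaded mice were given normal saline vehicle (negative control) or test agent at 0.2, 0.4 or 0.6 mmol/kg. Lead was measured in liver, kidney, left femur and brain and reported as mean ± SD µg Pb/g organ against the NS group.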

Brain [9] = assay: Toxicity in mouse assessed as effect on copper level in brain per gram of organ at 0.4 mmol/kg, ip qd for 5 days; assay type: organism-based; conditions: in vivo, 120 h
Kidney [10] = assay: Toxicity in mouse assessed as effect on iron level in kidney per gram of organ at 0.4 mmol/kg, ip qd for 5 days; assay type: organism-based; conditions: in vivo, 120 h
Liver [11] = assay: Toxicity in mouse assessed as effect on manganese level in liver per gram of organ at 0.4 mmol/kg, ip qd for 5 days; assay type: organism-based; conditions: in vivo, 120 h
Kidney [12] = assay: Detoxification activity against lead-induced toxicity in mouse assessed as reduction lead level in kidney per gram of organ at 0.4 mmol/kg, ip qd for 5 days measured 24 hrs last post dose by synchrotron X-ray fluorescence analysis; assay type: functional; method in brief: as §2
Brain [13] = assay: Toxicity in mouse assessed as effect on calcium level in brain per gram of organ at 0.4 mmol/kg, ip qd for 5 days; assay type: organism-based; conditions: in vivo, 120 h
Mus musculus = assay: Toxicity in mouse assessed as change in bodyweight at 0.4 mmol/kg, ip qd for 5 days; assay type: organism-based; conditions: in vivo, 120 h
Method in brief: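 Lead-loaded mice were given normal saline vehicle or test agent at 0.4 mmol/kg. Body weights were recorded and compared with the NS group to assess growth.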

Liver [14] = assay: Toxicity in mouse assessed as effect on copper level in liver per gram of organ at 0.4 mmol/kg, ip qd for 5 days; assay type: organism-based; conditions: in vivo, 120 h
Femur [15] = assay: Detoxification activity against lead-induced toxicity in mouse assessed as reduction lead level in femurs per gram of organ at 0.2 mmol/kg, ip qd for 5 days measured 24 hrs last post dose by synchrotron X-ray fluorescence analysis; assay type: functional; method in brief: as §2
Brain [16] = assay: Toxicity in mouse assessed as effect on manganese level in brain per gram of organ at 0.4 mmol/kg, ip qd for 5 days; assay type: organism-based; conditions: in vivo, 120 h
Femur [17] = assay: Detoxification activity against lead-induced toxicity in mouse assessed as reduction lead level in femurs per gram of organ at 0.6 mmol/kg, ip qd for 5 days measured 24 hrs last post dose by synchrotron X-ray fluorescence analysis; assay type: functional; method in brief: as §2
Kidney [18] = assay: Detoxification activity against lead-induced toxicity in mouse assessed as reduction lead level in kidney per gram of organ at 0.6 mmol/kg, ip qd for 5 days measured 24 hrs last post dose by synchrotron X-ray fluorescence analysis; assay type: functional; method in brief: as §2
Kidney [19] = assay: Detoxification activity against lead-induced toxicity in mouse assessed as reduction lead level in kidney per gram of organ at 0.2 mmol/kg, ip qd for 5 days measured 24 hrs last post dose by synchrotron X-ray fluorescence analysis; assay type: functional; method in brief: as §2
Kidney [20] = assay: Toxicity in mouse assessed as effect on calcium level in kidney per gram of organ at 0.4 mmol/kg, ip qd for 5 days; assay type: organism-based; conditions: in vivo, 120 h
Femur [21] = assay: Detoxification activity against lead-induced toxicity in mouse assessed as reduction lead level in femurs per gram of organ at 0.4 mmol/kg, ip qd for 5 days measured 24 hrs last post dose by synchrotron X-ray fluorescence analysis; assay type: functional; method in brief: as §2
Brain [22] = assay: Toxicity in mouse assessed as effect on iron level in brain per gram of organ at 0.4 mmol/kg, ip qd for 5 days; assay type: organism-based; conditions: in vivo, 120 h
Liver [23] = assay: Toxicity in mouse assessed as effect on calcium level in liver per gram of organ at 0.4 mmol/kg, ip qd for 5 days; assay type: organism-based; conditions: in vivo, 120 h
Liver [24] = assay: Toxicity in mouse assessed as effect on iron level in liver per gram of organ at 0.4 mmol/kg, ip qd for 5 days; assay type: organism-based; conditions: in vivo, 120 h
Brain [25] = assay: Detoxification activity against lead-induced toxicity in mouse assessed as reduction lead level in brain per gram of organ at 0.2 mmol/kg, ip qd for 5 days measured 24 hrs last post dose by synchrotron X-ray fluorescence analysis; assay type: functional; method in brief: as §2
Liver [26] = assay: Detoxification activity against lead-induced toxicity in mouse assessed as reduction lead level in liver per gram of organ at 0.2 mmol/kg, ip qd for 5 days measured 24 hrs last post dose by synchrotron X-ray fluorescence analysis; assay type: functional; method in brief: as §2
Brain [27] = assay: Detoxification activity against lead-induced toxicity in mouse assessed as reduction lead level in brain per gram of organ at 0.4 mmol/kg, ip qd for 5 days measured 24 hrs last post dose by synchrotron X-ray fluorescence analysis; assay type: functional; method in brief: as §2
Liver [28] = assay: Detoxification activity against lead-induced toxicity in mouse assessed as reduction lead level in liver per gram of organ at 0.4 mmol/kg, ip qd for 5 days measured 24 hrs last post dose by synchrotron X-ray fluorescence analysis; assay type: functional; method in brief: as §2
Brain [29] = assay: Detoxification activity against lead-induced toxicity in mouse assessed as reduction lead level in brain per gram of organ at 0.6 mmol/kg, ip qd for 5 days measured 24 hrs last post dose by synchrotron X-ray fluorescence analysis; assay type: functional; method in brief: as §2
Caco-2 = assay: Efflux ratio of permeability […] in human Caco2 cells at 4 mM up to 120 mins by HPLC analysis; assay type: ADME, cell-based; conditions: caco-2, 2 h, 4000 µM
Method in brief: (§3)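 Permeability measured across Caco-2 cell monolayers.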

[30] = Apparent permeability from apical to basolateral side of human Caco2 cells at 4 mM up to 120 mins by HPLC analysis; assay type: ADME, cell-based; conditions: Caco-2; method in brief: as §3
[31] = Apparent permeability from basolateral to apical side of human Caco2 cells at 4 mM up to 120 mins by HPLC analysis; assay type: ADME, cell-based; conditions: Caco-2; method in brief: as §3

Compound | Activity (Kidney [1]) [µg/g] | Activity [2] [µg/g] | Activity (Liver [3]) [µg/g] | Activity (Kidney [4]) [µg/g] | Activity (Brain [5]) [µg/g] | Activity (Kidney [6]) [µg/g] | Activity [7] [µg/g] | Activity (Brain [9]) [µg/g] | Activity (Kidney [10]) [µg/g] | Activity (Liver [11]) [µg/g] | Activity (Kidney [12]) [µg/g] | Activity (Brain [13]) [µg/g] | Activity (Mus musculus) [g] | Activity (Liver [14]) [µg/g] | Activity (Brain [16]) [µg/g] | Activity (Kidney [20]) [µg/g] | Activity (Femur [21]) [µg/g] | Activity (Brain [22]) [µg/g] | Activity (Liver [23]) [µg/g] | Activity (Liver [24]) [µg/g] | other results
CC1(C)SC(C(=O)O)C(C(=O)N[C@@H](CC(=O)O)C(=O)O)S1 (stereo not given in full) | 27.89 | 4.8 | 37.69 | 3.53 | 34.8 | 1.32 | 2.83 | 2.4 | 93.98 | 1.35 | 7.09 | 68.28 | 31.1 | 3.61 | 0.78 | 76.47 | 11.1 | 56.37 | 59.89 | 154.86 | Activity (Liver [8]): 2.77 µg/g; Activity (Femur [15]): 17.21 µg/g; Activity (Femur [17]): 9.64 µg/g; Activity (Kidney [18]): 5.9 µg/g; Activity (Kidney [19]): 7.68 µg/g; Activity (Brain [25]): 1.69 µg/g; Activity (Liver [26]): 5.81 µg/g; Activity (Brain [27]): 1.22 µg/g; Activity (Liver [28]): 3.82 µg/g; Activity (Brain [29]): 0.84 µg/g
CC[C@H](C)[C@H](NC(=O)C1SC(C)(C)SC1C(=O)O)C(=O)O (stereo not given in full) | 27.41 | 4.1 | 36.79 | 3.54 | 33 | 1.44 | 2.42 | 2.48 | 92.98 | 1.34 | 6.49 | 69 | 30.6 | 3.73 | 0.75 | 75.99 | 14.32 | 56.49 | 59.96 | 152.94 | Ratio (Caco-2): 2.9; Papp A→B at 2 h, 4000 µM [30]: 14.2 ×10⁻⁶ cm/s; Papp B→A at 2 h, 4000 µM [31]: 4.91 ×10⁻⁶ cm/s; Activity (Brain [27]): 1.42 µg/g; Activity (Liver [28]): 5 µg/g
